An excerpt weighted towards active compounds, which were near 1.9% of everything screened.
ASAP1 GAP inh = inhibitors of human ASAP1 ArfGAP activity, primary screen, biochemical, fluorescence polarization | Arf-GAP with SH3 domain, ANK repeat and PH domain-containing protein 1 (Homo sapiens), … | ASAP1-stimulated ARF1 GTP hydrolysis, GDP FP detection | inhibition, % at 16.5 µM | actives 0.19% (n = 360,000); in the data active = inhibition above about 25%
ARFGAP1 inh = inhibitors of rat ARFGAP1 GAP activity, primary screen, biochemical, fluorescence polarization, GDP tracer. Arfgap1-stimulated ARF1 GTP hydrolysis, GDP FP detection. inhibition, % at 16.5 µM. AID 651572, 2012. actives 0.26% (n = 360,000). ADP-ribosylation factor GTPase-activating protein 1 (Rattus norvegicus), Q62848;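 active = inhibition above a per-plate limit, mean inhibition of low control wells plus 3 SD, cut at about 25% in these data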
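Repeats: one replicate per compound; assay system: rat Arfgap1 catalytic domain, aa 1-136; times: enzyme reaction 120 min at 25 °C after 20 min preincubation; detection: FP of antibody-bound GDP Alexa 633 tracer, ex 620/em 688 nm; benchmarks: high control wells lacking Arfgap1, low control full reaction with DMSO; reagent: human ARF1(Δ1-17)-GTP substrate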
PLCg1 inh = PLC-gamma1 enzyme inhibitors, primary screen, biochemical, fluorescence, purified enzyme. fluorogenic substrate. 1-phosphatidylinositol 4,5-bisphosphate phosphodiesterase gamma-1 (Homo sapiens), P19174. AID 720700, 2013. inhibition, % at 12.2 µM. actives 0.84% (n = 370,000)
HGIII-sPLA2 inh = human group III sPLA2 inhibitors, primary screen, biochemical, QFRET, BODIPY PC-A2 liposome substrate | Group 3 secretory phospholipase A2 (Homo sapiens), Q9NZ20 | QFRET BODIPY PC-A2 liposome hydrolysis, fluorescence | inhibition, % at 12.2 µM | actives 0.56% (n = 370,000) | AID 743126, 2013;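 active = inhibition above mean plus 3 SD of compounds lying within the high and low control bounds, cut at about 19% in these data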
Target sequence (Q9NZ20 whole entry, looked up): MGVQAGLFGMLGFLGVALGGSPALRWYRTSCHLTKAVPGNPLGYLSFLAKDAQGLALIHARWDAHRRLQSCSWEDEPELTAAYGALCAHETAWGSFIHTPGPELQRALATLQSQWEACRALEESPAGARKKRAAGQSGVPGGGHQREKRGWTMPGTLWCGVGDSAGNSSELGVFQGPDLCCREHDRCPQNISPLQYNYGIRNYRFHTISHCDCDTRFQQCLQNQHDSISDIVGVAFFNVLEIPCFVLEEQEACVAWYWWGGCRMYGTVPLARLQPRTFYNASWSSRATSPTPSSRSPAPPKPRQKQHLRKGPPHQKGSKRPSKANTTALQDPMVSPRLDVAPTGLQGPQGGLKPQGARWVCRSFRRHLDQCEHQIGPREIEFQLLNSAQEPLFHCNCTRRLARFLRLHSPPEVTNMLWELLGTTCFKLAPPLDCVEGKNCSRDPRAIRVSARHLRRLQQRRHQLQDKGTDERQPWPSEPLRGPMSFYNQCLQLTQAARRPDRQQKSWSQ
PLCb3 inh = human PLC-beta3 inhibitors, primary screen, biochemical, fluorescence | inhibition, % at 12.2 µM | 1-phosphatidylinositol 4,5-bisphosphate phosphodiesterase beta-3 (Homo sapiens), Q01970 | AID 720704, 2013 | actives 0.18% (n = 370,000) | Purified PLC-beta3, fluorogenic substrate; in the data active = inhibition above about 11%
PLCgamma1 ctr = PLC-gamma1 enzyme inhibitors, counter-screen for PLC-beta3 inhibitor project, biochemical, fluorescence; inhibition, % at 12.3 µM; shares compounds with PLCg1 inh; AID 743258, 2014; actives 3.1% (n = 3,300); purified PLC-gamma1, fluorogenic substrate
PLCbeta3 conf = PLC-beta3 inhibitor confirmation, biochemical, fluorescence, purified enzyme | fluorogenic substrate fluorescence | shares compounds with PLCg1 inh | inhibition, % at 12.3 µM | actives 1% (n = 3,300); in the data active = inhibition above about 11%
A number is an active result; - = inactive; . = no result given. Rule as the data show it, unless noted: active = inhibition above about 9.5%; inactive = the rest.

SMILES | ASAP1 GAP inh | ARFGAP1 inh | PLCg1 inh | HGIII-sPLA2 inh | PLCb3 inh | PLCgamma1 ctr | PLCbeta3 conf
Cc1cccc(NC(=O)CC2SC(=NC3CCCCC3)NC2=O)c1 (stereo not given) | - | - | - | - | - | . | .
COC(=O)C1CN(Cc2ccc(Cl)cc2)CCS(=O)(=O)N1Cc1cn(Cc2ccccc2)nn1 (stereo not given) | . | . | - | - | - | . | .
O=C(OC12CCCN(C1)/C(=C/c1ccc(Cl)cc1)C2)C1CCCC1 (stereo not given) | . | . | - | - | - | . | .
O=C(CN1C(=O)c2ccccc2S1(=O)=O)N1CCN(Cc2ccc3c(c2)OCO3)CC1 | - | - | 9.7 | - | - | - | -
CC(=O)NC(c1cccc(F)c1)c1nc(/C=C/c2ccccc2)cs1 (stereo not given) | - | - | 10 | - | - | - | -
O=C(c1ccccc1)N1CCC2CCN(S(=O)(=O)c3ccccc3)CC21 (stereo not given) | - | - | - | - | - | . | .
CCN1CCN(C(=S)c2ccc(OC)cc2)CC1 | - | - | - | - | - | . | .
COC(=O)[C@]12C[C@H](CC(=O)N3CCCC3)C(=O)N(CCC3=CCCCC3)C1=C[C@H](C(C)C)O[C@@H]2C1CC1 | . | . | - | - | - | . | .
COC(=O)[C@@]1(C(C)C)N=C(c2cc(OC)c(OC)c(OC)c2)[C@]2(O1)C(=O)N(Cc1cn(Cc3ccccc3)nn1)c1ccc(F)cc12 | . | . | - | - | - | . | .
Cc1sc2nc(SCC(=O)c3ccc(O)c(O)c3)n(C)c(=O)c2c1C | . | . | - | - | - | . | .
O=C(NC12CC3CC(CC(C3)C1)C2)c1ccc(S(=O)(=O)N2CCOCC2)cc1 | - | - | - | - | 11.9 | - | -
O=C1c2cccnc2C(=O)N1c1ccccc1-c1ccccc1 | - | - | 11.7 | - | - | - | -
COc1ccc(N2CCN(CCCNC(=O)Cc3ccc(C(F)(F)F)cc3)CC2)cc1 | . | . | - | - | - | . | .
O=P(Cc1cc[n+]([O-])cc1)(c1ccccc1)c1ccccc1 | - | - | - | - | 11.3 | - | -
COC(=O)CCCCCCCCC(O)CN1CCCCC1 (stereo not given) | - | - | - | - | 12.4 | - | -
O=C(CCn1c(=S)oc2ccccc21)Nc1cccc(F)c1 | - | - | - | - | - | . | .
COc1ccc(CCNC(=O)Nc2nc(C(N)Cc3ccccc3)cs2)cc1OC (stereo not given) | - | - | 9.6 | - | - | - | -
Cc1ccc(Cn2nnc3c2-c2ccccc2S(=O)(=O)N(C)C3)cc1 | . | . | - | - | - | . | .
C=CCN1[C@H](Cc2ccccc2)COc2cc(N3CCSCC3)ccc2S1(=O)=O | . | . | - | - | - | . | .
CCN=C1NC(CCc2ccccc2)C(C(=O)OC)=C(C)N1Cc1ccccc1C(F)(F)F (stereo not given) | - | - | - | - | - | . | .
Cc1ccsc1/C=C1\SC(N)=NC1=O | - | - | 10.1 | - | - | - | -

Compound activity deposited in PubChem BioAssay by The Scripps Research Institute Molecular Screening Center.
